Experiments:
Rattus norvegicus [1] = species: Rattus norvegicus; experiment: In vitro inhibitory concentration of compound required to double the time to fibrin formation upon incubation with rat plasma for 10 minutes at 37 degrees C; type: functional
How it was run: (§1)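 Inhibitor at increasing concentrations, or solvent, added to plasma and incubated 10 min at 37 °C. PT then measured in a coagulometer using commercial kits and compared with control plasma. Value is the concentration that doubles time to fibrin formation.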

Coagulation factor X [2] = biological target: T1, Coagulation factor X (Homo sapiens, UniProt P00742); experiment: In vitro inhibitory concentration of compound required to double the time to fibrin formation upon incubation with human plasma for 10 minutes at 37 degrees C; type: functional, cell-free; how it was run: as §1
Coagulation factor X [3] = biological target: T1, Coagulation factor X; experiment: In vitro inhibition of human coagulation factor Xa after incubation for 10 min at 25 degree C
[4] = Plasma clearance in wistar rats after intravenous administration of the compound at a dose of 1 mg/kg; type: ADME, organism-based; parameters: dose 1 mg/kg, route intravenous; settings: rat
How it was run: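 Rats given 1 mg kg-1 iv in EtOH/PEG400 (1:9), 1 mL kg-1.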

[5] = Half-life after intravenous administration to rats; type: ADME, organism-based; settings: rat, in vivo
Rattus norvegicus [6] = experiment: In vivo antithrombotic activity of compound in the arteriovenous shunt model in anesthetized rats after peroral administration; type: functional; settings: po
How it was run: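 Anesthetized rats, AV shunt from right carotid artery to left jugular vein, containing a nylon thread folded into a 20 mm double string. Compound in solutol/ethanol/water (40%/10%/50% v/v/v), or vehicle, dosed orally 90 min before thrombus induction. Shunt opened for 15 min, then the thread with thrombus was removed and weighed.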

[7] = Apparent volume of distribution at equilibrium after intravenous administration in rats; type: ADME, organism-based; settings: rat, in vivo, read-out: Vss
[8] = Fraction of unbound compound in rat plasma; type: ADME, cell-free
How it was run: (§2)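 Equilibrium dialysis of [14C]-labelled compound in plasma at targets of 0.1–100 mg L-1. Spiked plasma preincubated 15 min at 37 °C, then dialyzed 1 h at 37 °C against PBS pH 7.4 across a cellulose membrane. Radioactivity in buffer and plasma counted by LSC; fu = cu/c × 100.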

Rattus norvegicus [9] = experiment: In vivo antithrombotic activity of compound in the arteriovenous shunt model in anesthetized rats after intravenous administration; type: functional
How it was run: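 Anesthetized rats with a carotid artery to jugular vein shunt: PE-60 catheters joined by a 30 mm PE-160 tube holding a rough nylon thread folded into a 20 mm double string. Compound in PEG/water/glycerol (996 g/100 g/60 g), or vehicle, given as iv bolus into a tail vein 10 min before thrombus induction. Shunt open 15 min; thread with thrombus withdrawn and weighed.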

[10] = Oral bioavailability in rat; type: ADME, organism-based; settings: in vivo
[11] = Plasma clearance in wistar rats after intravenous administration of the compound at a dose of 0.3 mg/kg; type: ADME, organism-based; parameters: dose 0.3 mg/kg, route intravenous; settings: rat
How it was run: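 Rats given 0.3 mg kg-1 iv in plasma/DMSO (99:1), 2 mL kg-1.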

[12] = Bioavailability in female Beagle dog is the mean value of AUCnorm perorally to AUCnorm intravenously; type: ADME, organism-based, Canis lupus familiaris; settings: in vivo, po
How it was run: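 Female beagle dogs dosed po at 0.3, 1 and 3 mg kg-1, 1 mL kg-1. Bioavailability = AUCnorm after oral dosing divided by AUCnorm after iv 0.3 or 1.0 mg kg-1 infusion.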

[13] = Fraction of unbound compound in female Beagle dog plasma; type: ADME, cell-free, Canis lupus familiaris; settings: read-out: Fraction free drug in plasma; how it was run: as §2
[14] = Mean half-life after intravenous administration to rats at a dose of 1 and 3 mg/kg; type: ADME, organism-based; parameters: dose 3 mg/kg, route intravenous; settings: rat, in vivo
How it was run: (§3)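 Rats given 1 and 3 mg kg-1 iv in PEG400/water (6:4), 5 mL kg-1. Values are means over both doses.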

[15] = Mean half-life after intravenous administration to female Beagle dogs at a dose of 0.3 and 1 mg/kg; type: ADME, organism-based, Canis lupus familiaris; parameters: dose 1 mg/kg, route intravenous; settings: dog, in vivo
[16] = Mean apparent volume of distribution at equilibrium after intravenous administration in rats at a dose of 1 and 3 mg/kg; type: ADME, organism-based; parameters: dose 3 mg/kg, route intravenous; settings: rat, in vivo, read-out: Vss; how it was run: as §3
[17] = Mean plasma clearance in wistar rats after intravenous administration of the compound at a dose of 1 and 3 mg/kg; type: ADME, organism-based; parameters: dose 3 mg/kg, route intravenous; settings: rat; how it was run: as §3
[18] = Mean plasma clearance in female Beagle dogs after intravenous administration of the compound at a dose of 0.3 and 1 mg/kg; type: ADME, organism-based, Canis lupus familiaris; parameters: dose 1 mg/kg, route intravenous; settings: dog
[19] = Mean apparent volume of distribution at equilibrium after administration in female Beagle dogs at a dose of 0.3 and 1 mg kg-1 intravenously; type: ADME, organism-based, Canis lupus familiaris; parameters: dose 1 mg kg-1, route intravenous; settings: dog, in vivo, iv, read-out: Vss

T1 sequence (P00742 41-179 limits assumed): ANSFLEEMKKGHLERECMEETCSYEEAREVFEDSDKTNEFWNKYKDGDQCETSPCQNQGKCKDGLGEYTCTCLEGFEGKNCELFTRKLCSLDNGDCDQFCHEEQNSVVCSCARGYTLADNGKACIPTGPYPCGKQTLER
T1 sequence (P00742 235-488 limits assumed): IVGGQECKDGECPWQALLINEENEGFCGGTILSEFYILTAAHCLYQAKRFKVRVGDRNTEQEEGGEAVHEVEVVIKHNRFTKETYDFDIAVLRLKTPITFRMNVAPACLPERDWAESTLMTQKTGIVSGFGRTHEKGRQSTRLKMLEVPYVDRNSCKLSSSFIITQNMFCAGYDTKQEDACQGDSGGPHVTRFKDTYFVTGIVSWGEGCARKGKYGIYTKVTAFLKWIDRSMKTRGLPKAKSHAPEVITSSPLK

Compound | IC50 (Coagulation factor X [3]) | Concentration (Rattus norvegicus [1]) | Concentration (Coagulation factor X [2]) | ED50 (Rattus norvegicus [6]) | ED50 (Rattus norvegicus [9]) | also measured
Nc1cc(N2C[C@H](CNC(=O)c3ccc(Cl)s3)OC2=O)ccc1N1CCOCC1=O |  | 0.49 µM | 0.3 µM |  |  | 
O=C(NC[C@H]1CN(c2ccc(N3CCCC3=O)cc2)C(=O)O1)c1ccc(Cl)s1 |  | 2.8 µM |  | > 30 mg/kg | 7 mg/kg | clearance [4]: 2.83 mL/min/kg; half-life [5]: 66 min; Vd [7]: 0.21 L/kg; fraction unbound ([8]; read-out: Fraction free drug in plasma): 0.002; bioavailability [10]: 65%
O=C(NC[C@H]1CN(c2ccc(N3CCOCC3=O)c(F)c2)C(=O)O1)c1ccc(Cl)s1 |  | 0.32 µM | 0.17 µM | 10 mg/kg | 1 mg/kg | half-life [5]: 18 min; Vd [7]: 0.32 L/kg; clearance [11]: 18.2 mL/min/kg
O=C(NC[C@H]1CN(c2ccc(N3CCOCC3=O)cc2)C(=O)O1)c1ccc(Cl)s1 [RIVAROXABAN] |  | 0.3 µM | 0.23 µM | 5 mg/kg | 1 mg/kg | bioavailability [12]: 86%; fraction unbound [13]: 0.104; Fraction free drug in plasma [8]: 1.3%; half-life [14]: 54 min; half-life [15]: 54 min; Vd [16]: 0.3 L/kg; bioavailability [10]: 60%; clearance [17]: 6.67 mL/min/kg; clearance [18]: 5 mL/min/kg; Vd [19]: 0.4 L/kg
O=C(NC[C@H]1CN(c2ccc(N3CCOCC3=O)c(C(F)(F)F)c2)C(=O)O1)c1ccc(Cl)s1 |  | 0.32 µM | 0.26 µM |  | 3 mg/kg | 
N=C(N)COc1cccc(CN2CC3C(NC(=O)c4ccc(Cl)s4)C=CC[C@H]3C2=O)c1 (some centres not stated) | 120 nM |  |  |  |  | 

Further lines, with some results ahead:

IC50 (Coagulation factor X [3]) | Compound | Concentration (Rattus norvegicus [1]) | Concentration (Coagulation factor X [2]) | ED50 (Rattus norvegicus [6]) | ED50 (Rattus norvegicus [9]) | also measured
8.5 nM | Nc1cc(C(=O)NC[C@H]2CN(c3ccc(N4CCOCC4=O)cc3)C(=O)O2)sc1Cl |  |  |  |  | 
20000 nM | O=C(NC[C@H]1CN(c2ccc(N3CCSCC3)c(F)c2)C(=O)O1)c1cccs1 |  |  |  |  | 

Reference: ChEMBL document CHEMBL1140410, “Discovery of the novel antithrombotic agent 5-chloro-N-({(5S)-2-oxo-3- [4-(3-oxomorpholin-4-yl)phenyl]-1,3-oxazolidin-5-yl}methyl)thiophene- 2-carboxamide (BAY 59-7939): an oral, direct factor Xa inhibitor” (J Med Chem, 2005)
